From ChEMBL document CHEMBL1124931, “Fluoro carbocyclic nucleosides: synthesis and antiviral activity of 2'- and 6'-fluoro carbocyclic pyrimidine nucleosides including carbocyclic 1-(2-deoxy-2-fluoro-beta-D-arabinofuranosyl)-5-methyluracil and carbocyclic 1-(2-deoxy-2-fluoro-beta-D-arabinofuranosyl)-5-iodouracil” (1990)
Converted amounts (≈) assume the structure as drawn.

Test system: Vero
Assay: Antiherpes activity was measured in a plaque reduction assay in Vero cells, against HSV-1 strain KOS.
Assay type: functional
Details: Chlorocebus sabaeus, read-out: ID50 (the source's name)
Procedure, shortened: (§1)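 Confluent Vero monolayers infected with 30–40 PFU of HSV-1 (KOS) or HSV-2 (186). After 1 h adsorption at 37 °C, overlaid with maintenance medium containing 0.75% carboxymethylcellulose plus a range of compound concentrations. Incubated 2 further days at 37 °C, then fixed and stained and plaques counted. ID50 is the concentration giving 50% inhibition of plaque formation.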

SMILES	IC50 [µg/mL]
O=c1[nH]c(=O)n([C@H]2C[C@H](O)[C@@H](CO)[C@H]2F)cc1I	> 300
Nc1ccn([C@@H]2C[C@H](CO)[C@@H](O)[C@H]2F)c(=O)n1	18 (≈ 74 µM)
O=c1[nH]c(=O)n([C@@H]2C[C@H](CO)[C@@H](O)C2)cc1I	0.07 (≈ 0.199 µM)
Nc1ccn([C@@H]2C[C@H](CO)[C@@H](O)[C@@H]2F)c(=O)n1	13 (≈ 53.4 µM)
O=c1[nH]c(=O)n([C@H]2C[C@H](O)[C@@H](CO)O2)cc1I [IDOXURIDINE]	0.1 (≈ 0.282 µM)
O=c1[nH]c(=O)n([C@H]2C[C@H](O)[C@@H](CO)[C@@H]2F)cc1I	> 300
Cc1cn(C2CC(CO)C(O)C2F)c(=O)[nH]c1=O (stereo not drawn)	> 100
O=c1[nH]c(=O)n(C2CC(CO)C(O)C2F)cc1I (stereo not drawn)	11 (≈ 29.7 µM)
O=c1ccn(C2CC(O)C(CO)C2F)c(=O)[nH]1 (stereo not drawn)	> 300
Cc1cn([C@@H]2O[C@H](CO)[C@@H](O)[C@@H]2F)c(=O)[nH]c1=O [5-METHYL-2'-FLUOROARAURACIL]	0.05 (≈ 0.192 µM)
Cc1cn(C2CC(CO)C(O)C2(F)F)c(=O)[nH]c1=O (stereo not drawn)	> 100

Test system: Vero
Assay: Cytotoxic effect on Vero cells was determined in mock infected cell monolayers incubated with the compound for 48 hr at 37 degree celsius.
Assay type: functional, Chlorocebus sabaeus
Details: not given
Procedure, shortened: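 Mock-infected confluent Vero monolayers exposed to compound for 48 h at 37 °C. Examined microscopically, with gross changes in cell staining, number or morphology scored. The cytotoxic dose is the level affecting 50% of the monolayer.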

SMILES	Cytotoxicity [µg/mL]
O=c1[nH]c(=O)n([C@H]2C[C@H](O)[C@@H](CO)[C@H]2F)cc1I	> 300
Nc1ccn([C@@H]2C[C@H](CO)[C@@H](O)[C@H]2F)c(=O)n1	> 300
O=c1[nH]c(=O)n([C@@H]2C[C@H](CO)[C@@H](O)C2)cc1I	300
Nc1ccn([C@@H]2C[C@H](CO)[C@@H](O)[C@@H]2F)c(=O)n1	> 100
O=c1[nH]c(=O)n([C@H]2C[C@H](O)[C@@H](CO)O2)cc1I [IDOXURIDINE]	> 30
O=c1[nH]c(=O)n([C@H]2C[C@H](O)[C@@H](CO)[C@@H]2F)cc1I	> 300
Cc1cn(C2CC(CO)C(O)C2F)c(=O)[nH]c1=O (stereo not drawn)	> 100
O=c1[nH]c(=O)n(C2CC(CO)C(O)C2F)cc1I (stereo not drawn)	> 100
O=c1ccn(C2CC(O)C(CO)C2F)c(=O)[nH]1 (stereo not drawn)	> 300
Cc1cn([C@@H]2O[C@H](CO)[C@@H](O)[C@@H]2F)c(=O)[nH]c1=O [5-METHYL-2'-FLUOROARAURACIL]	> 30
Cc1cn(C2CC(CO)C(O)C2(F)F)c(=O)[nH]c1=O (stereo not drawn)	> 100

Test system: Vero
Assay: Antiherpes activity was measured in a plaque reduction assay in Vero cells, against HSV-2 strain 186.
Assay type: functional
Details: Chlorocebus sabaeus, read-out: ID50 (the source's name)
Procedure, shortened: as §1

SMILES	IC50 [µg/mL]
O=c1[nH]c(=O)n([C@H]2C[C@H](O)[C@@H](CO)[C@H]2F)cc1I	> 300
Nc1ccn([C@@H]2C[C@H](CO)[C@@H](O)[C@H]2F)c(=O)n1	44 (≈ 181 µM)
O=c1[nH]c(=O)n([C@@H]2C[C@H](CO)[C@@H](O)C2)cc1I	97 (≈ 275 µM)
Nc1ccn([C@@H]2C[C@H](CO)[C@@H](O)[C@@H]2F)c(=O)n1	82 (≈ 337 µM)
O=c1[nH]c(=O)n([C@H]2C[C@H](O)[C@@H](CO)O2)cc1I [IDOXURIDINE]	0.9 (≈ 2.54 µM)
O=c1[nH]c(=O)n([C@H]2C[C@H](O)[C@@H](CO)[C@@H]2F)cc1I	> 300
Cc1cn(C2CC(CO)C(O)C2F)c(=O)[nH]c1=O (stereo not drawn)	> 100
O=c1[nH]c(=O)n(C2CC(CO)C(O)C2F)cc1I (stereo not drawn)	> 100
O=c1ccn(C2CC(O)C(CO)C2F)c(=O)[nH]1 (stereo not drawn)	> 300
Cc1cn([C@@H]2O[C@H](CO)[C@@H](O)[C@@H]2F)c(=O)[nH]c1=O [5-METHYL-2'-FLUOROARAURACIL]	0.05 (≈ 0.192 µM)
Cc1cn(C2CC(CO)C(O)C2(F)F)c(=O)[nH]c1=O (stereo not drawn)	> 100
